ChEMBL document CHEMBL5034020, “Self-Masked Aldehyde Inhibitors: A Novel Strategy for Inhibiting Cysteine Proteases” (J Med Chem, 2021)
Active and inactive are the calls of the source. No cut-off for these calls is given here. Residues, ends and D or L forms follow the SMILES beside them. *: point of attachment. Cbz = O=C(OCc1ccccc1)*

Key:
[1] = molecular target: Cruzipain (Trypanosoma cruzi, UniProt P25779); test: Time dependent inhibition of Trypanosoma cruzi cruzain using Cbz-Phe-Arg-AMC as substrate assessed as inhibition constant for EI complex measured for 0.5 to 1 hr by fluorescence based analysis
Chain of Cruzipain (P25779 whole entry): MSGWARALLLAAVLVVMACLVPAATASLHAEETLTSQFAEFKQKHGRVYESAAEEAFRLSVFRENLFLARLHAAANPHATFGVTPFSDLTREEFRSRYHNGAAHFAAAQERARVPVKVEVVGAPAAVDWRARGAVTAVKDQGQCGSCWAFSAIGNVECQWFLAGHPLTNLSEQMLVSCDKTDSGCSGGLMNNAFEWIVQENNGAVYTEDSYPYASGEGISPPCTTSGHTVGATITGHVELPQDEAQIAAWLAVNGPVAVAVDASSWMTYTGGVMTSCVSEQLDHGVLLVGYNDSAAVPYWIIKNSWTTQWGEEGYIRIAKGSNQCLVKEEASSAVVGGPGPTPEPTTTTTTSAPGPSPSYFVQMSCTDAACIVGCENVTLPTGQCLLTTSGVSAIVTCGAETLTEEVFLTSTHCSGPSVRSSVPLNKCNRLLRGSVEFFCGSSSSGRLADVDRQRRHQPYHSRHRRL

[2] = test system: Trypanosoma brucei brucei; test: Antitrypanosomal activity against bloodstream form of Trypanosoma brucei brucei measured after 3 to 4 days by Z2 coulter counter based analysis; type: functional, organism-based
How it was run: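 Bloodstream-form T. b. brucei SM427 grown at 37 °C in HM1–9 with 10% FBS and penicillin–streptomycin, seeded at ~1×10⁶ cells. Inhibitor at 0.5–20 μM final (DMSO <1%). Cultures diluted daily to stay in log phase, with inhibitor re-added each time. Cells counted with a Coulter counter.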

[3] = test system: C2C12; test: Cytotoxicity against mouse C2C12 cells assessed as reduction in cell viability at up to 40 uM; type: cell-based
[4] = molecular target: Cytochrome P450 3A4 (Homo sapiens, UniProt P08684); test: Metabolic stability of the compound assessed as CYP3A4 (unknown origin)-mediated conversion to N-((2S)-1-((3S)-2-hydroxychroman-3-ylamino)-1-oxo-3-phenylpropan-2-yl)-4-methylpiperazine-1-carboxamide measured up to 4 hrs in presence of NADPH-regenerating system; type: ADME
Chain of Cytochrome P450 3A4 (P08684 whole entry): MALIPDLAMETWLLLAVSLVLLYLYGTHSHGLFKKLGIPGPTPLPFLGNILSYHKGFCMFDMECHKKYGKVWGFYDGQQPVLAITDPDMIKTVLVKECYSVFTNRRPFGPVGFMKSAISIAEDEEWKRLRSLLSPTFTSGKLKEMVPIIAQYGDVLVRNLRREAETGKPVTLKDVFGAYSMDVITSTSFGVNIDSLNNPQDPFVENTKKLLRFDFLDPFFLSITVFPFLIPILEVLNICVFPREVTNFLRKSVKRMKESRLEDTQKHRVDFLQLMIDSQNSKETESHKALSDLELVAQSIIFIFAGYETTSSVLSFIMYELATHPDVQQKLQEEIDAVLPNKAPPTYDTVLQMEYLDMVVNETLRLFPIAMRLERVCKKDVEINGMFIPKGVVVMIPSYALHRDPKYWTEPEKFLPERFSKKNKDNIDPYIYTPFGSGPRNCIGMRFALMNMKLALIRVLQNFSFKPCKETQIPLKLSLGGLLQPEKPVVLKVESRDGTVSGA

[5] = molecular target: Cytochrome P450 2D6 (Homo sapiens, UniProt P10635); test: Metabolic stability of the compound assessed as CYP2D6 (unknown origin)-mediated conversion to N-((2S)-1-((3S)-2-hydroxychroman-3-ylamino)-1-oxo-3-phenylpropan-2-yl)-4-methylpiperazine-1-carboxamide measured up to 4 hrs in presence of NADPH-regenerating system; type: ADME
Chain of Cytochrome P450 2D6 (P10635 whole entry): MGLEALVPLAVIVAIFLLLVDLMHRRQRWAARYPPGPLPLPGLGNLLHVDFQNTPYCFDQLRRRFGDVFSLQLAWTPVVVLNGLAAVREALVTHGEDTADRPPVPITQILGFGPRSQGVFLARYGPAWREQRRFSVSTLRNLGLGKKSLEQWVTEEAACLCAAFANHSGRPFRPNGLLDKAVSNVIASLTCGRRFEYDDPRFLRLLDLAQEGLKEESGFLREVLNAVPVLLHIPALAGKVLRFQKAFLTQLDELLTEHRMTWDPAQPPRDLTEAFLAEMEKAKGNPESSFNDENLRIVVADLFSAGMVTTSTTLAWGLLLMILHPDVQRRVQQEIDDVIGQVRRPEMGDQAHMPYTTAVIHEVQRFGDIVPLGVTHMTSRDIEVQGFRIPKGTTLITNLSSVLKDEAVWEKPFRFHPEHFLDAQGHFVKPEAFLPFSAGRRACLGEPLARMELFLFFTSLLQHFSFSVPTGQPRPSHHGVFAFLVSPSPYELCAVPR

[6] = molecular target: Cytochrome P450 2C9 (Homo sapiens, UniProt P11712); test: Metabolic stability of the compound assessed as CYP2C9 (unknown origin)-mediated conversion to N-((2S)-1-((3S)-2-hydroxychroman-3-ylamino)-1-oxo-3-phenylpropan-2-yl)-4-methylpiperazine-1-carboxamide measured up to 4 hrs in presence of NADPH-regenerating system; type: ADME
Chain of Cytochrome P450 2C9 (P11712 whole entry): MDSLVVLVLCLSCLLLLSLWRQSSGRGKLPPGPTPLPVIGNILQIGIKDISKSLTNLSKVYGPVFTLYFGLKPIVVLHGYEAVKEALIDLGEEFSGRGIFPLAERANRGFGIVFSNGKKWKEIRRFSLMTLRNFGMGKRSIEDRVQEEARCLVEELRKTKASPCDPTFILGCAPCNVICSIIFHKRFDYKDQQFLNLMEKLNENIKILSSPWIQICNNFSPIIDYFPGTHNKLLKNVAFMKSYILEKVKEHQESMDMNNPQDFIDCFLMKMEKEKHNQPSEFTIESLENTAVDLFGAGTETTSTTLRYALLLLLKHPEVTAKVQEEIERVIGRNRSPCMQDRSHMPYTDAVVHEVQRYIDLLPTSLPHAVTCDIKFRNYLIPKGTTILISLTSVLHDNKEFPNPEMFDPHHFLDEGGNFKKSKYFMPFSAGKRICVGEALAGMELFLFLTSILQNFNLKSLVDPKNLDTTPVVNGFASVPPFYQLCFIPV

[7] = test system: Trypanosoma cruzi; test: Antitrypanosomal activity against Trypanosoma cruzi infected in mouse C2C12 cells incubated for 2 days by DAPI staining based microscopic analysis; type: functional, organism-based; conditions: C2C12, 48 h
How it was run: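 Inhibitor added as 3-fold serial dilutions, top 40 μM (typically 0.02–40 μM), 2 days at 37 °C. Fixed with 2% PFA in PBS, stained with 5 μg/mL DAPI for >30 min in the dark, then imaged to count parasites and host cells.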

[8] = molecular target: T1, Liver carboxylesterase (Sus scrofa, UniProt Q29550); test: Stability of the compound in buffer at pH 7.5 assessed as porcine esterase-mediated compound degradation measured over 3 hrs by LC-MS analysis; type: ADME; conditions: pig, read-out: Drug degradation
T1 sequence (Q29550 whole entry): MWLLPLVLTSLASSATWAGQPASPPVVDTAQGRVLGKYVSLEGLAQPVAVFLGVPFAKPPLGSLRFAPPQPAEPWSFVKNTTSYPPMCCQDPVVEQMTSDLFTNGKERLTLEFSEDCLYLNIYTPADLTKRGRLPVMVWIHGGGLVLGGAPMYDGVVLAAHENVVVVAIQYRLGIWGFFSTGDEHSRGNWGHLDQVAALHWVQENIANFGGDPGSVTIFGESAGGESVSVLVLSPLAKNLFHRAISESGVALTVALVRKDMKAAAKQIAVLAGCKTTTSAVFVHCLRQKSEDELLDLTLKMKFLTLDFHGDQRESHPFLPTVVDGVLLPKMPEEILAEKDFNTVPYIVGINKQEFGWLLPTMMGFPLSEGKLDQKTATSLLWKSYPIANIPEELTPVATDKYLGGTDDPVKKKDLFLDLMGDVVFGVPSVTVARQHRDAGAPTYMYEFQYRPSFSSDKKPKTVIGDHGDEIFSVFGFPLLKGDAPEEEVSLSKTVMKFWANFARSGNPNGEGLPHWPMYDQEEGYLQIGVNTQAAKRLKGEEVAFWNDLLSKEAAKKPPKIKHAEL
How it was run: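 Prodrugs at 2 mM in cruzain assay buffer (pH 7.5, 10% DMSO) with porcine liver esterase at 40 U/mL, shaken at 37 °C. Controls without esterase and buffer only. Aliquots taken at 0–300 min and quenched with MeCN, then the supernatant analysed by HPLC–MS with detection at 270 nm.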

[9] = Stability of the compound in buffer at pH 7.5 assessed as conversion to N-((2S)-1-((3S)-2-hydroxychroman-3-ylamino)-1-oxo-3-phenylpropan-2-yl)-4-methylpiperazine-1-carboxamide by measuring half life by LC-MS analysis; type: physicochemical
[10] = molecular target: Cruzipain (Trypanosoma cruzi) (UniProt P25779); test: Reversible inhibition of Trypanosoma cruzi cruzain using Cbz-Phe-Arg-AMC as substrate assessed as enzyme recovery at 10 fold >apparent Ki preincubated for 2 hrs followed by 100-fold dilution in presence of substrate by rapid dilution assay relative to control; set-up: scale not given: the % may be the effect or the level left
Chain of Cruzipain (Trypanosoma cruzi) (P25779 123-467 limits assumed): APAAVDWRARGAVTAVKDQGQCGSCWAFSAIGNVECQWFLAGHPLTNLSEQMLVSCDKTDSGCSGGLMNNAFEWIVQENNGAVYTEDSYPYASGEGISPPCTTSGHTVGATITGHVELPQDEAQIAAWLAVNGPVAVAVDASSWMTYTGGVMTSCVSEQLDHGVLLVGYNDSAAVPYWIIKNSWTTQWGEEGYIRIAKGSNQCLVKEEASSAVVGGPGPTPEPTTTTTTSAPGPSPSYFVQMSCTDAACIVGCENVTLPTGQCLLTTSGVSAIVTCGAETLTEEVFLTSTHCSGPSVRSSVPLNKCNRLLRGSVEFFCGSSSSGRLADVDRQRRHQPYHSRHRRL

[11] = molecular target: Cruzipain (Trypanosoma cruzi) (UniProt P25779); test: Reversible inhibition of Trypanosoma cruzi cruzain using Cbz-Phe-Arg-AMC as substrate at 0.1 times apparent Ki preincubated for 2 hrs followed by 100-fold dilution in presence of substrate by rapid dilution assay relative to control
[12] = molecular target: Cruzipain (Trypanosoma cruzi) (UniProt P25779); test: Binding affinity to Trypanosoma cruzi cruzain assessed as formation of enzyme-inhibitor adducts by measuring mass changes by mass spectrometric analysis
[13] = molecular target: Cruzipain (Trypanosoma cruzi) (UniProt P25779); test: Time dependent inhibition of Trypanosoma cruzi cruzain using Cbz-Phe-Arg-AMC as substrate measured after >= 20 mins; conditions: time min >=20, TDE = time-dependent effect
How it was run: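 Started by adding cruzain to 0.2 nM. Fluorescence (ex 360 / em 460 nm) followed for 20–60 min.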

[14] = Chemical stability of the compound in NMR buffer in absence of DTT assessed as phenylhydrazone formation at 0.2 mM incubated for 2 hrs in presence of 1 M phenyl hydrazine by UV absorbance based analysis; type: physicochemical; conditions: 200 µM
How it was run: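 0.2 mM compound treated with 1 mM phenylhydrazine final (added from a 1 M stock) in NMR buffer lacking DTT, with a DMSO control. Phenylhydrazone formation followed continuously by UV absorbance at 282 nm for 2 h.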

[15] = molecular target: Cruzipain (Trypanosoma cruzi) (UniProt P25779); test: Binding affinity to Trypanosoma cruzi cruzain assessed as covalent bond formation between compound and Cys25 residue by 2D HSQC NMR spectroscopy analysis
How it was run: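 ¹³C-labelled lactol diluted from a 10 mM DMSO-d6 stock into NMR buffer. Control at 0.6 mM; sample at 0.4 mM with 0.44 mM freshly SEC-purified cruzain. ¹H-¹³C HSQC recorded at 800 MHz and 25 °C, with a spectrum acquired after 1 h with enzyme.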

[16] = molecular target: Cruzipain (Trypanosoma cruzi) (UniProt P25779); test: Reversible inhibition of Trypanosoma cruzi cruzain using Cbz-Phe-Arg-AMC as substrate assessed as enzyme recovery preincubated for 2 hrs followed by 100-fold dilution in presence of substrate by rapid dilution assay
[17] = molecular target: Cruzipain (Trypanosoma cruzi) (UniProt P25779); test: Time dependent inhibition of Trypanosoma cruzi cruzain using Cbz-Phe-Arg-AMC as substrate assessed as association rate constant for EI complex measured over 30 mins
[18] = Selectivity index, ratio of EC50 for antitrypanosomal activity against bloodstream form of Trypanosoma brucei brucei measured after 3 to 4 days by Z2 coulter counter based analysis to Ki for time dependent inhibition of Trypanosoma cruzi cruzain using Cbz-Phe-Arg-AMC as substrate assessed as inhibition constant for EI complex measured for 0.5 to 1 hr by fluorescence based analysis; type: toxicity

SMILES | Ki [1] [µM] | EC50 [2] [µM] | Activity [3] | EC50 [7] [µM] | Activity [10] [%] | inhibition [11] [%] | further results
CCOC1Oc2ccccc2C[C@@H]1NC(=O)[C@H](Cc1ccccc1)NC(=O)N1CCN(C)CC1 (stereo partly drawn) | > 5 | 12 | Non-Toxic |  |  |  | Stability [4]: Stable; Stability [5]: Stable; Stability [6]: Stable
CC(C)OC1Oc2ccccc2C[C@@H]1NC(=O)[C@H](Cc1ccccc1)NC(=O)N1CCN(C)CC1 (stereo partly drawn) | > 5 | 14 | Non-Toxic |  |  |  | Stability [4]: Stable; Stability [5]: Stable; Stability [6]: Stable
CN1CCN(C(=O)N[C@@H](Cc2ccccc2)C(=O)N[C@H](/C=C/S(=O)(=O)c2ccccc2)CCc2ccccc2)CC1 [K-777] |  |  | Toxic | 0.04 |  |  | 
COc1ccccc1C[C@@H](C=O)NC(=O)[C@H](Cc1ccccc1)NCC(=O)OCc1ccccc1 | 0.022 |  |  |  |  |  | 
CC(=O)OC1Oc2ccccc2C[C@@H]1NC(=O)[C@H](Cc1ccccc1)NC(=O)N1CCN(C)CC1 (stereo partly drawn) | 1 | 3.7 | Non-Toxic | 13 |  |  | metabolised at 3 h [8]: 10%; t1/2 [9]: 48 min
CCC(=O)OC1Oc2ccccc2C[C@@H]1NC(=O)[C@H](Cc1ccccc1)NC(=O)N1CCN(C)CC1 (stereo partly drawn) | > 5 | 3.1 | Non-Toxic |  |  |  | t1/2 [9]: 24 min
O=C(N[C@@H](Cc1ccccc1)C(=O)N[C@H]1Cc2ccccc2OC1O)OCc1ccccc1 (stereo partly drawn) | 0.049 | 6.8 | Non-Toxic | 2.9 | 91 | 9 | Activity [12]: Active
CN1CCN(C(=O)N[C@@H](Cc2ccccc2)C(=O)N[C@H]2Cc3ccccc3OC2O)CC1 (stereo partly drawn) | 0.047 | 0.6 | Non-Toxic | > 20 |  |  | inhibition [13]: Tde; Activity [12]: Active; Stability [14]: Stable; Activity [15]: Active; Activity [16]: inactive
O=C(N[C@@H](Cc1ccccc1)C(=O)N[C@H]1Cc2cc(F)ccc2OC1O)OCc1ccccc1 (stereo partly drawn) | 0.048 | 2.7 | Non-Toxic | 3.5 | 91 | 9 | Activity [12]: Active
O=C(CN[C@@H](Cc1ccccc1)C(=O)N[C@H](CO)Cc1ccccc1O)OCc1ccccc1 | > 10 |  |  |  |  |  | 
CN1CCN(C(=O)N[C@@H](Cc2ccccc2)C(=O)N[C@H](C=O)CCc2ccccc2)CC1 |  |  |  |  |  |  | inhibition [13]: Tde; Stability [14]: Unstable; Activity [16]: inactive
O=C(Cn1ccnc1[N+](=O)[O-])NCc1ccccc1 [BENZNIDAZOLE] |  |  |  | 4 |  |  | 
Cc1ccc2c(c1)C[C@H](NC(=O)[C@H](Cc1ccccc1)NC(=O)OCc1ccccc1)C(O)O2 (stereo partly drawn) |  | 0.5 | Non-Toxic | 5.7 | 91 | 9 | Activity [12]: Active
COc1ccc2c(c1)C[C@H](NC(=O)[C@H](Cc1ccccc1)NC(=O)OCc1ccccc1)C(O)O2 (stereo partly drawn) | 0.35 | 2.6 | Non-Toxic |  | 91 | 9 | 
COC(=O)c1ccc2c(c1)C[C@H](NC(=O)[C@H](Cc1ccccc1)NC(=O)OCc1ccccc1)C(O)O2 (stereo partly drawn) | 0.018 | 4 | Non-Toxic | 3.5 | 91 | 9 | 
O=C(N[C@@H](Cc1ccccc1)C(=O)N[C@H]1Cc2cc(Cl)ccc2OC1O)OCc1ccccc1 (stereo partly drawn) | 0.074 | 5.8 | Non-Toxic |  | 91 | 9 | 
O=C[C@H](Cc1ccccc1)NC(=O)[C@H](Cc1ccccc1)NC(=O)OCc1ccccc1 (Cbz-Phe-Phe-aldehyde) | 0.00044 | 3.3 | Toxic | 0.5 |  |  | Ka [17]: 7.6 10^-4/s; Ratio [18]: 7500; Activity [16]: inactive
CC(C)C(=O)OC1Oc2ccccc2C[C@@H]1NC(=O)[C@H](Cc1ccccc1)NC(=O)N1CCN(C)CC1 (stereo partly drawn) | > 5 | 4 | Non-Toxic | 10 |  |  | t1/2 [9]: 16 min
CN1CCN(C(=O)N[C@@H](Cc2ccccc2)C(=O)N[C@@H]2Cc3ccccc3C[C@H]2O)CC1 (mixture of isomers) | > 100 |  |  |  |  |  | 
